Source: PubChem BioAssay
Shown are actives, neighbours in structure and some others; about 0.7% of the full set was active somewhere.
STK33 kinase inh: inhibitors of human STK33 kinase | purified STK33, MBP phosphorylation, ADP-Glo luminescence | 320,000 compounds, 0.073% hits | inhibition, % at 10 µM | Q9BYT3;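 active = inhibition at or above 25%, using the most active replicate where run in duplicate; inactive = inhibition below 25%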
Target sequence (Q9BYT3 whole entry, looked up): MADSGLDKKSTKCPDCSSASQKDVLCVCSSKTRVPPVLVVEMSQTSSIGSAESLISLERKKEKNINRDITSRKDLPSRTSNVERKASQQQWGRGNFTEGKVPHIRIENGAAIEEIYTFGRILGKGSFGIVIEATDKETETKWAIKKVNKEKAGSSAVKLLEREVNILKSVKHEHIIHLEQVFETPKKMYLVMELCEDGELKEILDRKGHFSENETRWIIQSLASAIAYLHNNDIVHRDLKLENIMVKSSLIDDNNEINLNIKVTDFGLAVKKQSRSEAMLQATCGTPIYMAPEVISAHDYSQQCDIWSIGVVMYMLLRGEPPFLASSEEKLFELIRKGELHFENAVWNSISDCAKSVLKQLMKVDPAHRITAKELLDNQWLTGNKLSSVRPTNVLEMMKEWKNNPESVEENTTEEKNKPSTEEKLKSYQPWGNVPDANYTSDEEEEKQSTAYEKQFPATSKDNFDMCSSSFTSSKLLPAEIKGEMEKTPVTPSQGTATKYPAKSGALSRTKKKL
GSK3beta inhib: human GSK3beta kinase inhibition | P49841 | GST-GSK3beta kinase, ADP-Glo luminescence, 60 min; stronger effect = lower value | activity score (negative = inhibition), % at 10 µM | 300,000 compounds, 0.038% hits | AID 2097;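 active = more than half of replicate wells score below -50%, meaning over 50% inhibition versus plate controls; inconclusive = some replicates but at most half score below -50%; inactive = no replicate scores below -50%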;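 also: 0% = median DMSO wells and -100% = median GW8510 positive control wells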
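Assay system: GST-fused GSK3beta enzyme, cell-free / Medium: Tris pH 7.5 buffer with MgCl2, DTT, BSA, heparin / Also added: peptide substrate plus 25 µM ATP (final) / Compound: 10 µM single point / Timing: kinase reaction with compound 60 min at room temperature / Detection: ADP-Glo luminescence / Benchmarks: DMSO neutral wells and GW8510 at 20 µM as positive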
Lipid droplet: hepatic lipid droplet formation modulation | 240,000 compounds, 0.4% hits | AML12 mouse hepatocytes, oleate lipid droplets, BODIPY imaging | inhibition, % at 6.5 µM | AID 1656;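 active = lipid droplet intensity inhibited by at least 50%, with more than 500 cells counted; inconclusive = wells with under 300 cells, treated as cytotoxic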
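Assay system: AML12 hepatocytes (mouse); Probe or stimulus: oleic acid at 100 µM to induce lipid droplet formation; Dosing: compound at 6.5 µM only; Schedule: compound with oleate, overnight; Detection: fluorescence imaging, 20x objective, two fields per well; Measure: % inhibition of lipid droplet signal.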
GSK3 alpha inh: blocks human GSK-3 alpha kinase; P49840; ADP-Glo luminescence, 60 min; inhibition, % at 10 µM; 320,000 compounds, 0.1% hits; AID 2650;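 active = more than half of replicates show inhibition above 20%; inconclusive = some but at most half of replicates above 20% inhibition; inactive = no replicate shows inhibition above 20%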;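 also: GST-tagged GSK-3 alpha with peptide substrate and 25 µM ATP; 0% = DMSO neutral wells and 100% = GW8510 positive control wells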
Rce1 inhib: blocks yeast Ras-converting enzyme. AID 2563. yeast membranes, quenched prenylated peptide cleavage fluorescence. calls only. 290,000 compounds, 0.27% hits;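 active = fall in fluorescence gain of 50% or more versus controls, with final raw signal at or below 3038400; inconclusive = same 50% fall but final raw signal above 3038400; inactive = fall in fluorescence gain under 50%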;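 also: plate controls were neutral control wells for no effect and wells lacking membranes for full effect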
HSV replic up: increases HSV replication in cells. maximum fold increase. AID 1956. 220,000 compounds, 0.005% hits. HSV replication augmentation in cells, fold increase; in the data active = maximum fold increase above about 1.5; inconclusive = no clear call, values can overlap the other calls; tested in PC3 cells
Lipid drop inh: confirmation of inhibitors of hepatic lipid droplet formation; shares compounds with Lipid droplet; AML12 mouse hepatocytes, BODIPY lipid droplet imaging; droplets induced with 100 µM oleic acid; 870 compounds, 65% hits; AID 463183; inhibition, % at 5.2 µM;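 active = inhibition of lipid droplet metric at least 50%, with more than 300 cells in each of four replicates; inconclusive = wells under 300 cells, flagged as toxic or low count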;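 also: plate controls were DMSO with oleic acid for no effect and 5 µM Triacsin-C for full effect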
AML12 tox img: AML12 hepatocyte cytotoxicity (counter-screen); shares compounds with Lipid droplet; AML12 mouse hepatocytes, DAPI nuclear morphology cytotoxicity imaging; stronger effect = higher value; cells fed 100 µM oleate overnight; z-score at 5 µM; 870 compounds, 3% hits; AID 463200; in the data active = z-score above about 6.3;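 also: compound exposure lasted overnight at 37 °C before fixation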
* hit, by the source's call; i = inactive; ? = inconclusive; / = not tested or not shown; + = active, no number.

SMILES | STK33 kinase inh | GSK3beta inhib | Lipid droplet | GSK3 alpha inh | Rce1 inhib | HSV replic up | others
CCOC(=O)c1c(-c2ccc(OC)cc2)oc2ccc(OC(=O)N(C)C)cc12 | 0 | 0 | -30 | -1 | + | i
COC(=O)C1CN(C#N)N(c2ccc(Cl)cc2)C12c1ccccc1-c1ccccc12 (configuration not stated) | -1 | -6 | 131* | -2 | i | i | Lipid drop inh=?;AML12 tox img=36*
N#Cc1c(Cl)nc(Cl)c2c1CCN(Cc1ccccc1)C2 | 1 | 1 | 1 | 14 | + | i
O=c1[nH]c(=O)n(C2CCCCC2)c(O)c1C=NCCCn1ccnc1 | -1 | 2 | 2 | 67* | i | i
C[C@H]1CCC/C=C/C2C[C@H](O)CC2[C@H](O)/C=C/C(=O)O1 (some centres not stated) | -1 | -4 | ? | -4 | i | i
CN1CCN(c2ccc([N+](=O)[O-])c(Sc3nncn3C)c2)CC1 | 0 | -3 | 19 | -2 | + | i
NC(=O)c1cn(C2OC(CO)C(O)C2O)c2ncnc(N)c12 (configuration not stated) | 13 | 0 | ? | 72* | i | i
CC(C)[C@]12O[C@H]1[C@@H]1O[C@]13[C@]1(O[C@H]1C[C@H]1C4=C(CC[C@@]13C)C(=O)OC4)[C@@H]2O | -1 | 3 | 87* | -3 | i | i
CC(=O)OCC(=O)[C@H]1CC[C@H]2[C@@H]3CC[C@H]4C[C@H](O)CC[C@]4(C)[C@H]3C(=O)C[C@]12C | -4 | / | / | 0 | / | /
CN1/C(=C\C=C\C2=[N+](C)c3ccc4ccccc4c3C2(C)C)C(C)(C)c2ccccc21 | 26* | / | / | 71* | / | i
c1ccc(CN2CCN(Cc3ccc4ccccc4c3)CC2)cc1 | -1 | 0 | -2 | -2 | i | /
CC1(O)CCN2C(=O)CCc3cccc1c32 (configuration not stated) | 6 | / | / | 18 | / | /
CC(=NCCCn1ccnc1)c1c(O)n(C2CCCCC2)c(=O)[nH]c1=O | -1 | 1 | 12 | 67* | i | i
Cn1cc(C(=O)Cc2ccccc2)c2ccccc21 | -1 | -2 | -2 | 0 | i | i
CC(=O)[C@H]1CC[C@H]2[C@@H]3CC[C@H]4C[C@H](O)CC[C@]4(C)[C@H]3C(=O)C[C@]12C | 0 | 3 | -5 | 1 | + | i
BrCC(Br)(Br)Br | 0 | / | / | -2 | / | /
CN(C)CCNC(=O)c1cccn(Cc2cccc(C(F)(F)F)c2)c1=O | 1 | -3 | 6 | -2 | + | i
Clc1ccc(C(c2ccc(Cl)cc2)n2cc[n+](CC(OCc3ccc(Cl)cc3Cl)c3ccc(Cl)cc3Cl)c2)cc1 (configuration not stated) | 2 | / | / | 1 | / | /
C[C@]12CCC3C(CC[C@H]4C[C@@H](O)CC[C@]34C)C1CC[C@@H]2OC(=O)[C@H](N)CCCCN (some centres not stated) | 0 | / | / | 4 | / | /
CC1CCC/C=C/C2CC(O)CC2C(O)/C=C/C(=O)O1 (configuration not stated) | 0 | -3 | 110* | -1 | i | / | Lipid drop inh=114*;AML12 tox img=17*
O=C1Nc2cc(C(=O)N3CCC4(CC3)OCCO4)ccc2NC1CSCc1cccc(F)c1 (configuration not stated) | 1 | 0 | -2 | 10 | i | /
CC(=NCCCn1ccnc1)c1c(O)n(Cc2ccccc2)c(=O)[nH]c1=O | 0 | -6 | 4 | 15 | i | i
CCNC(=O)[C@H]1O[C@@H](n2cnc3c(N)ncnc32)[C@H](O)[C@@H]1O | 2 | -6 | -2 | 14 | i | i
C=CC[N+]1(C)CC[C@]23c4c5ccc(O)c4O[C@H]2C(=O)CC[C@@]3(O)[C@H]1C5 (some centres not stated) | -1 | 2 | / | 1 | + | /
CN1/C(=C\C=Nc2ccccc2)C(C)(C)c2ccccc21 | -2 | 1 | / | 4 | i | i
O=C(CNC1CCCC1)Nc1ccc(N2CCCCCC2)cc1 | 1 | 3 | 6 | -1 | i | i
